Measured values published in ChEMBL document CHEMBL1142669, “Synthesis and evaluation of double-prodrugs against HIV. Conjugation of D4T with 6-benzyl-1-(ethoxymethyl)-5-isopropyluracil (MKC-442, emivirine)-type reverse transcriptase inhibitors via the SATE prodrug approach” (J Med Chem, 2005).

Assays:
[1] = tested on: Human immunodeficiency virus 2; assay: Effective dose was measured against human immunodeficiency virus type 2 in thymidine-kinase-deficient CEM Cells; experiment 3; format: functional; conditions: Human immunodeficiency virus 2, CCRF-CEM; read-out: ED50 (the source's name)
Summary of the method: (§1)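 HIV-2 strain SBL 6669 in CEM TK- cells, infected at 0.005 MOI and kept with compound dilutions for 6 days, with infected and uninfected controls. Readout was HIV-2 antigen ELISA. The 50% effective value was interpolated from % inhibition versus concentration plots. Each line is one of three independent tests.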

MT4 = assay: Cytotoxic concentration required to reduce the viability of normal uninfected MT-4 cells; format: functional; conditions: Homo sapiens
Summary of the method: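 Uninfected MT-4 cultures were grown with the same compound dilutions as the antiviral assay, run in parallel. A 30% inhibition of cell growth relative to control cultures counted as significant. CC50 was interpolated from plots of percent inhibition versus compound concentration.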

[2] = tested on: Human immunodeficiency virus 1; assay: Effective concentration of compound to inhibit human immunodeficiency virus HIV-1 strain N119 multiplication in MT-4 infected cells; format: functional, organism-based
Summary of the method: (§2)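 MT-4 cells were infected at 0.005 MOI and cultured 6 days in growth medium (RPMI 1640, 10% heat-inactivated FCS, antibiotics) with the compound dilutions. Infected and uninfected cultures without compound ran in parallel. HIV expression was quantified indirectly by MTT assay. EC50 was interpolated from plots of percent inhibition versus concentration.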

[3] = tested on: Human immunodeficiency virus 1; assay: Effective concentration of compound to inhibit human immunodeficiency virus HIV-1 strain N119 multiplication in CEM wild type cells; format: functional, organism-based; conditions: Human immunodeficiency virus 1, CCRF-CEM
Summary of the method: (§3)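 HIV-1 strains HTLV-IIIB (wild type) and N119 (RT Y181C) were grown in H9 cells in RPMI 1640 with 10% heat-inactivated FCS. CEM wt or CEM TK- cells were infected at 0.005 MOI with compound dilutions for 6 days, alongside infected and uninfected controls. HIV expression was read by HIV-1 antigen ELISA. IC50 was interpolated from % inhibition versus concentration plots.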

[4] = tested on: Human immunodeficiency virus 1; assay: Effective concentration of compound to inhibit human immunodeficiency virus HIV-1 wild type strain IIIB multiplication in CEM wild type cells; format: functional, organism-based; conditions: Human immunodeficiency virus 1, CCRF-CEM; summary of the method: as §3
[5] = tested on: Human immunodeficiency virus 2; assay: Effective concentration of compound to inhibit human immunodeficiency virus HIV-2 multiplication in CEM wild type cells; format: functional, organism-based; conditions: Human immunodeficiency virus 2, CCRF-CEM
Summary of the method: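 CEM wild-type cells were infected at 0.005 MOI and held 6 days in growth medium containing the compound dilutions, alongside untreated infected and uninfected controls. HIV-1 or HIV-2 antigen was detected by ELISA. EC50 was interpolated from plots of percent inhibition versus concentration.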

[6] = tested on: Human immunodeficiency virus 2; assay: Effective dose was measured against human immunodeficiency virus type 2 in thymidine-kinase-deficient CEM Cells; experiment 2; format: functional; conditions: Human immunodeficiency virus 2, CCRF-CEM; read-out: ED50 (the source's name); summary of the method: as §1
[7] = tested on: Human immunodeficiency virus 1; assay: Effective concentration of compound to inhibit human immunodeficiency virus HIV-1 strain N119 multiplication in thymidine-kinase-deficient CEM cells; format: functional, organism-based; conditions: Human immunodeficiency virus 1, CCRF-CEM; summary of the method: as §3
[8] = tested on: Human immunodeficiency virus 2; assay: Effective concentration of compound to inhibit human immunodeficiency virus HIV-2 multiplication in thymidine-kinase-deficient CEM cells; format: functional, organism-based; conditions: Human immunodeficiency virus 2, CCRF-CEM
Summary of the method: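 Thymidine-kinase-deficient CEM cells were infected with HIV-2 at 0.005 MOI and incubated 6 days with compound dilutions, alongside infected and uninfected controls without compound. Virus expression was quantified by HIV-2 antigen ELISA. ED50 was interpolated from percent inhibition versus concentration plots; three independent tests.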

[9] = tested on: Human immunodeficiency virus 2; assay: Effective dose was measured against human immunodeficiency virus type 2 in thymidine-kinase-deficient CEM Cells; experiment 1; format: functional; conditions: Human immunodeficiency virus 2, CCRF-CEM; read-out: ED50 (the source's name); summary of the method: as §1
[10] = tested on: Human immunodeficiency virus 1; assay: Effective concentration of compound to inhibit human immunodeficiency virus HIV-1 wild type strain IIIB multiplication in MT-4 infected cells; format: functional, organism-based; summary of the method: as §2
[11] = tested on: Human immunodeficiency virus 1; assay: Effective concentration of compound to inhibit human immunodeficiency virus HIV-1 wild type strain IIIB multiplication in thymidine-kinase-deficient CEM cells; format: functional, organism-based; conditions: Human immunodeficiency virus 1, CCRF-CEM; summary of the method: as §3
CCRF-CEM = assay: Cytotoxic concentration was measured in CEM wild-type/thymidine-kinase-deficient CEM Cells; format: functional; conditions: Homo sapiens
Summary of the method: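 Uninfected CEM wild-type and CEM TK- cultures were exposed to the compound dilutions in parallel with the antiviral tests. Cell growth inhibition of 30% versus control cultures was considered significant. CC50 was interpolated from plots of percent inhibition against concentration.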

[12] = tested on: Human immunodeficiency virus 2; assay: Effective concentration of compound to inhibit human immunodeficiency virus HIV-2 multiplication in MT-4 infected cells; format: functional, organism-based; summary of the method: as §2

EC50 [10] [nM] | SMILES | EC50 [1] [nM] | CC50 (MT4) [nM] | EC50 [2] [nM] | EC50 [3] [nM] | EC50 [4] [nM] | EC50 [5] [nM] | EC50 [6] [nM] | EC50 [7] [nM] | EC50 [8] [nM] | EC50 [9] [nM] | EC50 [11] [nM] | CC50 (CCRF-CEM) [nM] | EC50 [12] [nM]
5 | CCc1c(Cc2cc(C)cc(C)c2)n(COC/C=C/c2ccc(OC(=O)c3ccccc3)cc2)c(=O)[nH]c1=O |  | 35000 | 1000 |  |  |  |  |  |  |  |  |  | 
500 | Cc1cn([C@H]2C=C[C@@H](CO)O2)c(=O)[nH]c1=O [STAVUDINE] |  | > 100000 | 1800 | 800 | 300 | 100 |  | > 10000 | > 10000 |  | > 10000 | > 100000 | 500
20 | CCc1c(Cc2cc(C)cc(C)c2)n(COC/C=C/c2ccc(O)cc2)c(=O)[nH]c1=O |  | 35000 | 2400 | 400 | 2 | > 10000 |  | 200 | > 10000 |  | 6 | 32000 | > 10000
 | CCOCn1c(Cc2ccccc2)c(C(C)C)c(=O)[nH]c1=O [EMIVIRINE] |  | > 100000 | 79000 | > 100000 | 30 | > 10000 |  | > 10000 | > 10000 |  | > 10000 | > 100000 | > 10000
30 | CCc1c(Cc2cc(C)cc(C)c2)n(COCc2ccc(OCc3ccccc3)cc2)c(=O)[nH]c1=O |  | 12000 | 300 |  |  |  |  |  |  |  |  |  | 

SMILES | EC50 [10] [nM] | EC50 [1] [nM] | CC50 (MT4) [nM] | EC50 [2] [nM] | EC50 [3] [nM] | EC50 [4] [nM] | EC50 [5] [nM] | EC50 [6] [nM] | EC50 [7] [nM] | EC50 [8] [nM] | EC50 [9] [nM] | EC50 [11] [nM] | CC50 (CCRF-CEM) [nM] | EC50 [12] [nM]
CCOCn1c(Cc2ccccc2)c(C(C)C)c(=O)n(C(=O)c2ccc(OP(=O)(OCCSC(=O)C(C)(C)C)OCC3C=CC(n4cc(C)c(=O)[nH]c4=O)O3)cc2)c1=O (centres undefined) | 30 | 4000 | 35000 | 2700 | 30 | 30 | 20 | 3000 | 300 | 3000 | 3000 | 6 | 32000 | 
CCc1c(Cc2cc(C)cc(C)c2)n(COCc2ccc(O[P@](=O)(OCCSC(=O)C(C)(C)C)OC[C@@H]3C=C[C@H](n4cc(C)c(=O)[nH]c4=O)O3)cc2)c(=O)[nH]c1=O | 3 | 2000 | 35000 | 400 |  |  | 100 | 2000 |  | 2000 | 3000 |  | 32000 | 4000
CCc1c(Cc2cc(C)cc(C)c2)n(COC/C=C/c2ccc(O[P@](=O)(OCCSC(=O)C(C)(C)C)OC[C@@H]3C=C[C@H](n4cc(C)c(=O)[nH]c4=O)O3)cc2)c(=O)[nH]c1=O | 40 | 5000 | 35000 | 3300 | 300 | 10 | 100 | 4000 | 200 | 4000 | 3000 | 5 | 32000 | 
